# From ChEMBL document CHEMBL2169822, “Discovery and optimization of 1,3,4-trisubstituted-pyrazolone derivatives as novel, potent, and nonsteroidal farnesoid X receptor (FXR) selective antagonists” (J Med Chem, 2012)
# Calls of active or inactive are those of the source. The calls are words filed in the database; no cut-off is given here.
# Tests used:
# [1] = Agonist activity at GST tagged human recombinant FXRalphaLBD expressed in Escherichia coli BL21 cells assessed as SRC-1 co-activator association at 40 uM after 30 mins by HTRF assay; type: functional
# How it was run: (§1)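 HTRF coactivator recruitment: 10 nM GST-human FXRαLBD (residues 238–473, E. coli BL21(DE3)), 0.83 nM anti-GST-Eu cryptate, 100 nM biotin-SRC1 peptide, 41.75 nM SA/XL665. Buffer was 50 mM Hepes pH 7.0, 125 mM KF, 0.125% CHAPS, 0.05% dry milk. Compound alone or with CDCA, 30 min at room temperature. Signal was 1000×(668/620 nm). Primary screen at 40 μM; IC50 as mean ± SE, three experiments.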
# [2] = Antagonist activity at GST-tagged human recombinant FXRalphaLBD expressed in Escherichia coli BL21 cells assessed as inhibition of CDCA-induced SRC-1 co-activator association at 40 uM by HTRF assay; type: functional; how it was run: as §1
# [3] = (§2) Antagonist activity at GST-tagged human recombinant FXRalphaLBD expressed in Escherichia coli BL21 cells assessed as inhibition of CDCA-induced SRC-1 co-activator association by HTRF assay; type: functional; how it was run: as §1
# HEK-293T [4] = assay: Agonist activity at FXRalpha/RXRalpha expressed in HEK293T cells co-expressing GAL4 DBD after 18 hrs by luciferase based transactivation assay; type: functional, cell-based; conditions: Homo sapiens
# How it was run: (§3)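 FXR transactivation in HEK293T cells transiently transfected with pcDNA3.1-FXRα, pcDNA3.1-RXRα, pGL3-FXRE-Luc and pRL-SV40 Renilla vector. Medium was replaced 6 h after transfection with medium holding compound at varied concentrations, with or without 20 μM CDCA, for 18 h. Read-out was dual-luciferase. Three independent experiments.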
# Mus musculus [5] = assay: Reduction of serum triglyceride level in cholesterol-fed C57BL/6 mouse at 100 mg/kg, po after 10 days; type: functional; design: scale not given: the % may be the effect or the level left
# How it was run: (§4)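 Male C57BL/6 mice, 8–12 weeks old, were randomized into five groups of nine. Control mice had ground chow; the other groups had chow with 2% cholesterol. Compound (50 or 100 mg/kg) or reference (100 mg/kg) was suspended in 0.5% CMC-Na and given by oral gavage; control and vehicle mice got 0.5% CMC-Na. Serum and hepatic triglyceride and total cholesterol were measured.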
# Mus musculus [6] = assay: Reduction of hepatic triglyceride level in cholesterol-fed C57BL/6 mouse at 100 mg/kg, po after 10 days; type: functional; design: scale not given: the % may be the effect or the level left; how it was run: as §4
# Mus musculus [7] = assay: Reduction of hepatic cholesterol level in cholesterol-fed C57BL/6 mouse at 100 mg/kg, po after 10 days; type: functional; design: scale not given: the % may be the effect or the level left; how it was run: as §4
# BL21 = assay: as §2; type: functional; how it was run: as §1
# HEK-293T [8] = assay: Antagonist activity at FXRalpha/RXRalpha expressed in HEK293T cells co-expressing GAL4 DBD assessed as inhibition of CDCA-induced transactivation at 50 uM after 18 hrs by luciferase reporter gene assay; type: functional, cell-based; conditions: Homo sapiens; how it was run: as §3
# [9] = Agonist activity at GST tagged human recombinant FXRalphaLBD expressed in Escherichia coli BL21 cells assessed as SRC-1 co-activator association after 30 mins by HTRF assay; type: functional; conditions: BL21, 0.5 h
# How it was run: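 Human FXRα LBD (residues 238–473) expressed as GST fusion in E. coli BL21(DE3) (IPTG 0.2 mM, 20 °C 6 h), purified on glutathione resin then Superdex 75. 10 nM GST-FXRαLBD incubated with 0.83 nM anti-GST-Eu cryptate, 100 nM biotin-SRC1 peptide and 41.75 nM SA/XL665 in 50 mM Hepes pH 7.0, 125 mM KF, 0.125% CHAPS, 0.05% dry milk, 30 min room temperature. Signal read as 1000×(668/620 nm). Primary screen at 40 μM.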
SMILES,Activity [1] [%],inhibition at 40 µM [2] [%],further results
CCOC(=O)c1cccc(N2N=C(C)/C(=C/c3ccc(OCC)c(OC)c3)C2=O)c1,<5,9.4,
COc1cc(/C=C2\C(=O)N(c3cccc([N+](=O)[O-])c3)N=C2C(C)C)ccc1O,<5,26.4,
CCCCCOc1ccc(/C=C2\C(=O)N(c3cccc(C(=O)O)c3)N=C2C)cc1OC,<5,55.4,IC50 [3]: 39.2 µM; Activity (HEK-293T [4]): inactive
CC1=NN(c2cccc([N+](=O)[O-])c2)C(=O)/C1=C\c1ccc(C)s1,<5,< 5,
CCOc1ccc(/C=C2\C(=O)N(c3c(F)c(F)c(F)c(F)c3F)N=C2C)cc1OC,<5,43.6,IC50 [3]: 82.2 µM; Activity (HEK-293T [4]): inactive
CC1=NN(c2ccc([N+](=O)[O-])cc2)C(=O)/C1=C(/C)c1ccc(Cl)cc1,<5,16.8,
CCOc1ccc(/C=C2\C(=O)N(c3cccc([N+](=O)[O-])c3)N=C2C)cc1OC,29.2,< 5,
CCOc1ccc(/C=C2\C(=O)N(c3ccccc3F)N=C2C)cc1OC,<5,5.5,
CCOc1ccc(/C=C2\C(=O)N(c3cc(C(F)(F)F)cc(C(F)(F)F)c3)N=C2C)cc1OC,<5,< 5,
COc1cc(/C=C2\C(=O)N(c3cccc(C(=O)OC(C)C)c3)N=C2C)ccc1O,<5,29.9,
COc1cc(/C=C2\C(=O)N(c3cccc(C(=O)O)c3)N=C2C)ccc1OCc1ccccc1,<5,57.5,IC50 [3]: 33.8 µM; Activity (HEK-293T [4]): inactive
CC1=NN(c2cccc(C(=O)O)c2)C(=O)/C1=C\c1ccc(O)c(O)c1,<5,17.4,
CCOc1ccc(/C=C2\C(=O)N(c3cc(Cl)cc(Cl)c3)N=C2C)cc1OC,<5,< 5,
COc1ccc(/C=C2\C(=O)N(c3cccc([N+](=O)[O-])c3)N=C2C)c2ccccc12,<5,22.7,
CCOc1ccc(/C=C2\C(=O)N(c3cccc(C(F)(F)F)c3)N=C2C)cc1OC,<5,< 5,
CCOc1ccc(/C=C2\C(=O)N(c3ccc(C(C)C)cc3)N=C2C)cc1OC,<5,7.7,
C/C=C1\C(=O)C[C@H]2[C@@H]3CCC4=CC(=O)CC[C@]4(C)[C@H]3CC[C@]12C [GUGGULSTERONE],,,Activity (Mus musculus [5]): 53.7%; Activity (Mus musculus [6]): 45.1%; Activity (Mus musculus [7]): 26.3%; inhibition (BL21): Dose-dependent effect; IC50 [3]: 89.4 µM; inhibition (HEK-293T [8]): Active
CCOc1ccc(/C=C2\C(=O)N(c3ccc([N+](=O)[O-])cc3)N=C2C)cc1OC,12.7,14.8,
CCOc1ccc(/C=C2\C(=O)N(c3ccc(C(F)(F)F)cc3)N=C2C)cc1OC,<5,9.5,
CC1=NN(c2ccccc2)C(=O)/C1=C\c1ccc(Br)cc1,<5,72.6,IC50 [3]: 9.93 µM; Activity (HEK-293T [4]): inactive
CCOc1ccc(/C=C2\C(=O)N(c3ccc(Cl)c(Cl)c3)N=C2C)cc1OC,<5,7.3,
CC1=NN(c2cccc(C(=O)O)c2)C(=O)/C1=C\C=C\c1ccccc1,<5,32.1,
COc1cc(/C=C2\C(=O)N(c3cccc(C(=O)O)c3)N=C2C)ccc1OC(C)C,<5,< 5,
C[C@H](CCC(=O)O)[C@H]1CC[C@H]2[C@@H]3[C@H](O)C[C@@H]4C[C@H](O)CC[C@]4(C)[C@H]3CC[C@]12C [CHENODIOL],,,EC50 [9]: 12.5 µM
CCOc1ccc(/C=C2\C(=O)N(c3cccc(C(=O)O)c3)N=C2C)cc1OC,9,48.5,IC50 [3]: 69 µM
CC1=NN(c2ccccc2)C(=O)/C1=C\c1ccccc1,<5,23.1,
COc1cc(/C=C2\C(=O)N(c3cccc(C(=O)O)c3)N=C2C)ccc1O,6.4,< 5,
